Only some compounds are listed: those with a hit (about 2.3% of all), similar ones and a draw of the others.
TRPC6 inh: mouse TRPC6 channel inhibitors, primary screen, cell-based, HEK293, membrane potential dye; ACh-evoked depolarization; active compounds read low; AID 2553, 2010; B-score at 10 µM; Short transient receptor potential channel 6 (Mus musculus), Q61143; 310,000 compounds, 1.1% hits;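 active = B-score under library mean minus 3 SD, initial fluorescence not abnormally high, positive integrated signal ratio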;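 note: B-score derived from integrated fluorescence ratio over the kinetic read; more negative B-score means stronger inhibition of depolarization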
TRPC4 inh: inhibitors of mouse TRPC4 channel, primary screen, Fluo4 calcium, HEK293 TRPC4beta/mu-opioid cells; Short transient receptor potential channel 4 (Mus musculus), Q9QUQ5; DAMGO-evoked Fluo4 calcium flux; active compounds read low; B-score at 10 µM; 300,000 compounds, 0.39% hits; AID 2247, 2010;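 active = B-score over 3 SD under the library average, no early fluorescence shift, positive overall ratio signal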
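Assay system: Stable TRPC4beta/mu-opioid receptor HEK293 cells | Reagent: DAMGO in two steps, submaximal then maximal | Compound dosing: Single concentration per test compound | Signal: Fluo4 Ca2+ flux fluorescence | Evaluation: Per-well B score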
TRPC4 potent: positive allosteric modulators of TRPC4, primary screen, cell-based, mouse TRPC4beta, HEK293 mu-opioid, Fluo-4 calcium; Short transient receptor potential channel 4 (Mus musculus), Q9QUQ5; DAMGO EC20, Fluo-4 Ca2+ flux; active compounds read high; B-score at 10 µM; 310,000 compounds, 0.42% hits; AID 2227, 2009;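 active = B-score of calcium response area above 5 SD of library B-scores, with initial fluorescence ratio within 5 SD of library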
TRPC6 act: mouse TRPC6 channel activators, primary screen, cell-based, HEK293, membrane potential dye; Short transient receptor potential channel 6 (Mus musculus), Q61143; HEK293-TRPC6 membrane potential dye fluorescence; active compounds read high; B-score at 10 µM; 310,000 compounds, 0.13% hits;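 active = B-score of the integrated fluorescence ratio above library mean plus 3 SD, and starting fluorescence ratio within library mean plus 5 SD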;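 note: higher score means more depolarization so channel activation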
TRPC4 agonist: activators of mouse TRPC4 channel, primary screen, Fluo4 calcium, HEK293 TRPC4beta/mu-opioid cells. Fluo4 calcium fluorescence; active compounds read high. 310,000 compounds, 0.49% hits. AID 2237, 2010. B-score at 10 µM;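 active = B-score above 5 SD of library B-scores, and initial fluorescence ratio not above library mean plus 5 SD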;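 note: positive B-score marks a calcium rise read as TRPC4 activation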
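Assay system: HEK293 stable line with TRPC4beta plus mu-opioid receptor; schedule: 45 min room-temperature Fluo4 loading, 110 s read; technique: kinetic Fluo4 calcium fluorescence; evaluation: integrated baseline-normalised fluorescence ratio, converted to per-well B score; controls: buffer (low) and maximal DAMGO (high)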
Numbers stand for hits; . = inactive.

SMILES | TRPC6 inh | TRPC4 inh | TRPC4 potent | TRPC6 act | TRPC4 agonist
Cc1ccnc(NC(=O)COC(=O)C23CC4CC(CC(C4)C2)C3)n1 | . | . | 35 | . | .
O=C(CCCl)Nc1cc(SCCO)cc([N+](=O)[O-])c1 | . | . | . | . | .
COCC(=O)N(C)c1nnc(-c2cnccn2)s1 | . | . | . | . | .
O=C(Nc1ccc(O)c(-c2nc3ccccc3o2)c1)C1(c2ccc(Br)cc2)CCCC1 | . | . | . | . | .
COc1ccc(C(CNC(=O)c2ccc(S(=O)(=O)Nc3ccc(F)cc3)cc2)N(C)C)cc1 (stereo not given) | . | . | . | . | 66
CCOC(=O)c1c(C)[nH]c(C(=O)OCc2csc(CC(=O)Nc3ccccc3C)n2)c1C | . | . | . | . | .
Cc1ccc(-c2nn(-c3ccccc3)cc2CSC(=N)N)cc1 | . | . | . | . | 68
Cn1c(/C=N/c2nc3ccccc3[nH]2)nc2ccccc21 | . | . | . | . | .
Nc1ccc(S(=O)(=O)Nc2nc3ccccc3o2)cc1 | . | . | . | . | .
CCN(CC)CCCN1CC(=O)N2[C@@H](Cc3c([nH]c4ccccc34)C2(C)C)C1=O | . | . | . | . | .
CC1CN(C)C(C)c2c1oc1ccc(N)cc21 (stereo not given) | . | . | . | . | 239
CC(C)N(CC#CC(O)(c1ccccc1)c1ccccc1)CCO | . | . | . | . | .
COC(=O)c1c(NC(=O)CSc2ncn[nH]2)sc(C)c1C | . | -7 | . | . | .
CC(=O)Cn1ncc(N2CCOCC2)cc1=O | . | -8 | . | . | .
c1ccc(CNc2nc(-c3cccnc3)nc3ccccc23)cc1 | . | . | . | . | .
O=[N+]([O-])c1cc(C(F)(F)F)ccc1NC1CCN(Cc2ccccc2)C1 (stereo not given) | . | . | 50 | . | .
Cc1nn(-c2ccccn2)c2nc(-c3cccs3)cc(C(=O)N3CCOCC3)c12 | . | . | 12 | . | .
COc1ccccc1C(=O)NC(CCSC)C(=O)NNC(=O)c1ccncc1 (stereo not given) | . | . | . | . | .
CCOc1ncccc1C(=O)NCC(c1ccccc1)N(C)C (stereo not given) | . | . | . | . | 126
Cc1ccc2[nH]c(=O)c(CN(CCCN(C)C)C(=S)NCCc3ccccc3)cc2c1 | . | . | . | . | .
COc1ccc(/C=C2\SC(=S)N(CC3CCCO3)C2=O)cc1 (stereo not given) | . | . | . | . | .
CNCC(O)Cn1c2c(c3ccccc31)CCCC2 (stereo not given) | . | . | . | . | .
COc1ccc(-n2c(O)c(/C=N/NS(=O)(=O)c3cc(C)ccc3C)c3ccccc3c2=O)cc1OC | . | . | . | . | .
COc1ccc(CCNC2CCC(c3ccccc3)CC2)cc1 (stereo not given) | . | . | . | . | 104
CC(NS(=O)(=O)OCC(Cl)(Cl)Cl)c1ccc(Br)cc1 (stereo not given) | . | . | 15 | . | .
SMILES | TRPC6 inh | TRPC4 inh | TRPC4 potent | TRPC6 act | TRPC4 agonist
CC1Oc2ccccc2C=C1/C=N/Nc1ccc(C(=O)O)cc1 (stereo not given) | . | -5 | . | . | .
O=C1CSC(c2ccc(Cl)cc2)N1Nc1nc(N2CCOCC2)nc(N2CCOCC2)n1 (stereo not given) | . | . | . | . | .
CCCCCC(=O)NNC(=S)NC(=O)c1cccc([N+](=O)[O-])c1 | . | . | . | . | 60
COc1ccc(C(CNC(=O)c2ccccc2SC)N(C)C)cc1 (stereo not given) | . | . | . | . | 88
CNS(=O)(=O)c1cccc(C(=O)NCC(c2cccs2)N2CCOCC2)c1 (stereo not given) | . | . | . | . | .
CCN1CCN(C(=O)C2c3cc(OC)c(OC)cc3C(=O)N(C)C2c2ccc(SC)cc2)CC1 (stereo not given) | . | . | . | . | 67
O=C(O)c1ccc(N2Cc3ccccc3C2)cc1O | . | . | . | . | .
Cc1cc(=O)oc2c(C)c(OCC(=O)NC3CCN(Cc4ccccc4)CC3)ccc12 | . | . | . | . | .
O=C(c1ccc2c3c(cccc13)CC2)C1CCCN(Cc2cccnc2)C1 (stereo not given) | . | . | . | . | 81
O=C(c1ccc(Cl)cc1)C1CCCN(Cc2cccn2-c2cccnc2)C1 (stereo not given) | . | . | . | . | .
COc1ccc(-n2cc(CNCCCN3CCCC3=O)c(-c3ccccc3Cl)n2)cc1 | . | . | . | . | .
COc1ccc(CN2CCCC(C(=O)Nc3cccc(-n4cccn4)c3)C2)c(F)c1 (stereo not given) | . | . | . | . | .
CCN(C(=O)CSc1ncnc2sc(C)c(C)c12)C1CCS(=O)(=O)C1 (stereo not given) | . | . | . | . | .
CCOC(=O)c1c(NC(=O)COC(=O)c2ccc(O)cc2)sc(C(=O)N(C)C)c1C | . | . | . | . | .
CCOC(=O)C1(CC2CCCCO2)CCN(Cc2nc3ccccc3[nH]2)CC1 (stereo not given) | . | . | . | . | 115
COc1cccc(CNC(=O)CCC2CCCN(C(=O)Cc3ccccc3F)C2)c1 (stereo not given) | . | . | . | . | .
COc1cc2ccccc2cc1C(=O)NCC(c1cccs1)N(C)C (stereo not given) | . | . | . | . | 179
CCCCn1c(NC(=O)c2ccccc2)nc2ccccc21 | . | -6 | 52 | . | .
CCOC(=O)c1cc2c(=O)n3ccccc3nc2n(C(C)C)c1=NC(=O)c1ccco1 | . | . | . | . | .
O=C1CC(NS(=O)(=O)c2cccnc2)CN1c1ccc(Cl)cc1 (stereo not given) | . | . | . | . | .
Cc1c(CCOC(=O)c2cccc([N+](=O)[O-])c2)sc[n+]1CC(=O)c1ccccc1 | . | -6 | . | . | .
C=CCN(CC(O)c1cccc([N+](=O)[O-])c1)C(C)CCc1ccccc1 (stereo not given) | . | -5 | . | . | .
CCOC(=O)C1CCN(S(=O)(=O)c2ccc3c(c2)N(C(C)=O)CC(C)S3)CC1 (stereo not given) | . | . | . | . | .
CCCN(CC(=O)Nc1ccccc1Br)CC(=O)Nc1ccc(F)c(F)c1F | . | . | 12 | . | .
CC(=O)n1cc([C@H]2C=C(C(N)=O)O[C@@H](OCc3ccc(CO)cc3)C2)c2ccccc21 | . | . | . | . | 51
